ChEMBL document CHEMBL1155577, “New annonaceous acetogenins from the roots of Uvaria calamistrata” (J Nat Prod, 2000)
≈ marks a conversion by molar mass, not a printed value.

Legend:
Type in all cases: functional, cell-based
A2780 = experiment: Cytotoxicity against human A2780 cells by MTT assay
In short: (§1)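 5-day MTT test on human tumor cells (KB epidermoid, HCT-8 ileocecal carcinoma, A2780 epithelial); cell-generated MTT-formazan solubilized in dimethyl sulfoxide and read as a measure of cell growth.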

KB = experiment: Cytotoxicity against human KB cells by MTT assay; in short: as §1
[1] = Cytotoxicity against HCT cells by MTT assay; details: Homo sapiens; in short: as §1

Row | Structure (SMILES) | IC50 (A2780) [µg/mL] | IC50 (KB) [µg/mL] | IC50 [1] [µg/mL]
1 | CCCCCCCC[C@H](O)[C@H]1CC[C@H]([C@H]2CC[C@H]([C@H](O)CCCCCCCCCCCC(O)CCC3=C[C@H](C)OC3=O)O2)O1 (some centres not stated) [CALAMISTRIN F] | 0.0366 (≈ 0.0588 µM) | 0.051 (≈ 0.0819 µM) | 0.00227 (≈ 0.00364 µM)
2 | CCCCCCCCCC[C@@H](O)[C@H]1CC[C@H]([C@H](O)CCCCCC(O)CCCCCCCCCCC2=C[C@H](C)OC2=O)O1 (some centres not stated) [CALAMISTRIN C] | 0.00315 (≈ 0.00517 µM) | 0.0605 (≈ 0.0994 µM) | 0.00473 (≈ 0.00777 µM)
3 | CCCCCCCCCC[C@H](O)[C@H]1CC[C@H]([C@H](O)CCCCCC(O)CCCCCCCCCCC2=C[C@H](C)OC2=O)O1 (some centres not stated) [CALAMISTRIN D] | 0.431 (≈ 0.708 µM) | 0.0273 (≈ 0.0448 µM) | 0.0732 (≈ 0.12 µM)
4 | CCCCCCCC[C@@H](O)[C@H]1CC[C@H]([C@H]2CC[C@H]([C@H](O)CCCCCCCCCCC[C@@H](O)CCC3=C[C@H](C)OC3=O)O2)O1 [CALAMISTRIN G] | 0.00197 (≈ 0.00316 µM) | 0.02 (≈ 0.0321 µM) | 0.00331 (≈ 0.00531 µM)
